Tests used:
[1] = target: T1, RePC (Rhizobium etli pyruvate carboxylase) (Rhizobium etli, UniProt Q2K340); test: malate dehydrogenase-coupled pyruvate carboxylation assay, global fit; type: biochemical
T1 sequence (Q2K340 1-1154): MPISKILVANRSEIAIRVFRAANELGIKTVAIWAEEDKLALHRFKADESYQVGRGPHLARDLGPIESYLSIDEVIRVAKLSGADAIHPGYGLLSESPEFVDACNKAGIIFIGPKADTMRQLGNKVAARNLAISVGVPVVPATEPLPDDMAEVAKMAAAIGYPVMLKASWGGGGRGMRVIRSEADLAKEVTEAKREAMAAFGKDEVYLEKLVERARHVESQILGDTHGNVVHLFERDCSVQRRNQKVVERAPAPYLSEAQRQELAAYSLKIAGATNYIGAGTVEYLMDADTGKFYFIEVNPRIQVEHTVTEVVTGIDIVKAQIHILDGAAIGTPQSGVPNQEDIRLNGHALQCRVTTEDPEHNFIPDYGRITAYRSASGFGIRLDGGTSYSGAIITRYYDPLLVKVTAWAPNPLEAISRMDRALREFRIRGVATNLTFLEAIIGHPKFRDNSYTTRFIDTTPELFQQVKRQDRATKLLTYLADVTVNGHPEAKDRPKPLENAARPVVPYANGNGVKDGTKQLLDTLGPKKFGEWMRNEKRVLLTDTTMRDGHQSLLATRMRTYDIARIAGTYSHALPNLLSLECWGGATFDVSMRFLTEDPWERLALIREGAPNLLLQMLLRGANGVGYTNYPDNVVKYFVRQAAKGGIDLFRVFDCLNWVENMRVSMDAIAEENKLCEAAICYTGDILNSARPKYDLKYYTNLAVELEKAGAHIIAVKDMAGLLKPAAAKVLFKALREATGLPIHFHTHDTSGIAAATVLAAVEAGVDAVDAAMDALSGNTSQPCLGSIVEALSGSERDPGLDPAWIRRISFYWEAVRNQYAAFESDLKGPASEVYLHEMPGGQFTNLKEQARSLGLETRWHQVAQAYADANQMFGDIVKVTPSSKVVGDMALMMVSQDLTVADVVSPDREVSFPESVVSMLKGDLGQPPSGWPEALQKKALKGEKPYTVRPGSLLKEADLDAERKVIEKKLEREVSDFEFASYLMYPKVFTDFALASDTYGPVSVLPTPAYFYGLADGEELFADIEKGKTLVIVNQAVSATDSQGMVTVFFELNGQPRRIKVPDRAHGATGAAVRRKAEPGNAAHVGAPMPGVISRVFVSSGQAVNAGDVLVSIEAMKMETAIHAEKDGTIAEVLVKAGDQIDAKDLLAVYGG

[2] = target: T1, RePC (Rhizobium etli pyruvate carboxylase); test: malate dehydrogenase-coupled pyruvate carboxylation assay; type: biochemical
How it was run: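 N-terminally His-tagged R. etli enzyme, expressed in E. coli BL21(DE3). NADH oxidation followed, with oxaloacetate converted to malate by 5 units of malate dehydrogenase. Run at 30 °C in 0.1 M Tris-HCl pH 7.8 with 20 mM NaHCO3, 6 mM MgCl2, 1 mM MgATP, 0.2 mM NADH and 10 mM pyruvate. Activator varied 0–150 μM at 0–8 mM L-aspartate. kapp = initial velocity/enzymic biotin. Hill-equation nonlinear least-squares fit gives the activation constant.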

| Compound | Ki [1] | EC50 [2] |
| --- | --- | --- |
| N[C@@H](CC(=O)O)C(=O)O [L-aspartate] | 1260 ± 80 µM | – |
| CC(=O)SCCNC(=O)CCNC(=O)[C@H](O)C(C)(C)COP(=O)(O)OP(=O)(O)OC[C@H]1O[C@@H](n2cnc3c(N)ncnc32)[C@H](O)[C@@H]1OP(=O)(O)O [acetyl-CoA] | – | 7.3 ± 0.9 µM |

Source: PMC4238798 (Biochemistry, 2014)
